Test results: ChEMBL document CHEMBL1141778, “Iminosugar-producing Thai medicinal plants” (J Nat Prod, 2005)
Activity calls are given as the source filed them. No cut-off for these calls is given here.

How the values were obtained:
[1] = Inhibition of alpha-L-fucosidase
Procedure, shortened: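 Bovine epididymis alpha-L-fucosidase at pH 5.5 with the matching p-nitrophenyl glycoside as substrate. The reaction was stopped with 400 mM Na2CO3, and released p-nitrophenol was read at 400 nm.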

[2] = (§1) Inhibition of almond beta-glucosidase; design: species or system Prunus dulcis
Procedure, shortened: (§2)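 The substrate was the matching p-nitrophenyl glycoside. Reactions were terminated with 400 mM Na2CO3, and liberated p-nitrophenol was measured spectrophotometrically at 400 nm.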

[3] = Inhibition of bovine liver beta-galactosidase; design: species or system Bos taurus
Procedure, shortened: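 Bovine liver beta-galactosidase at pH 6.8 with the matching p-nitrophenyl glycoside substrate. Stopped by adding 400 mM Na2CO3; released p-nitrophenol was measured at 400 nm.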

Prunus dulcis = test: as §1; procedure, shortened: as §2
[4] = target: T1, Sucrase-isomaltase, intestinal (Rattus norvegicus, UniProt P23739); test: Inhibition of rat intestinal sucrase
Procedure, shortened: (§3)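 Enzyme source was brush border membranes prepared from rat small intestine, assayed at pH 5.8 with sucrose (sucrase) or isomaltose (isomaltase) as substrate. Released D-glucose was quantified colorimetrically with a glucose test kit.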

[5] = target: T1, Sucrase-isomaltase, intestinal; test: Inhibition of rat intestinal isomaltase; procedure, shortened: as §3

T1 sequence (P23739 1-1013 limits assumed): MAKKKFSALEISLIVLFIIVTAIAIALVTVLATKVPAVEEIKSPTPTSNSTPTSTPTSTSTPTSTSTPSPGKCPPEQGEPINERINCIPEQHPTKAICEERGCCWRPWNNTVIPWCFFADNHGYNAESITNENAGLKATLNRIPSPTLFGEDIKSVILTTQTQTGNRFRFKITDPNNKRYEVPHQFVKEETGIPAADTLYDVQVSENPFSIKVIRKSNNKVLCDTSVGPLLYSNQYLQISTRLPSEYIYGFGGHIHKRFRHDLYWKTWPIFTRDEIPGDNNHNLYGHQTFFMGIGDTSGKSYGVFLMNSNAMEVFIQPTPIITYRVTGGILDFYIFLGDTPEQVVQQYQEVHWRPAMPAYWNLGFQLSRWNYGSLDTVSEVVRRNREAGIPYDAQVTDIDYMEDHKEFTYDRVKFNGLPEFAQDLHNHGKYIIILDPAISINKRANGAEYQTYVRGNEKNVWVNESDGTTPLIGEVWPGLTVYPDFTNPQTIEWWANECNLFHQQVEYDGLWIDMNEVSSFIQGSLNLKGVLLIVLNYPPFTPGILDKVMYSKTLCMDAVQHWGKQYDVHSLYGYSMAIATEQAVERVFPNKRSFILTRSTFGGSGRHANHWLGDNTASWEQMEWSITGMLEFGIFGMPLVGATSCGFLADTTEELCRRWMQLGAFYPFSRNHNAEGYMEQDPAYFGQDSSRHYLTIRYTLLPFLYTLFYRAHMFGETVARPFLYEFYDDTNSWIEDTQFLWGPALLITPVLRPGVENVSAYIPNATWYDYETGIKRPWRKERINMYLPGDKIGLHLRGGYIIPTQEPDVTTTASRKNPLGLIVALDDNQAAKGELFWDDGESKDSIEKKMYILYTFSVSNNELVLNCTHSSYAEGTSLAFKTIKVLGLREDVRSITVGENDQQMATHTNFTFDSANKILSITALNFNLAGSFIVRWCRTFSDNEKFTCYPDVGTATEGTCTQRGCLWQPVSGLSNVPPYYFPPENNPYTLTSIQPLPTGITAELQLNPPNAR
T1 sequence (P23739 1014-1841 limits assumed): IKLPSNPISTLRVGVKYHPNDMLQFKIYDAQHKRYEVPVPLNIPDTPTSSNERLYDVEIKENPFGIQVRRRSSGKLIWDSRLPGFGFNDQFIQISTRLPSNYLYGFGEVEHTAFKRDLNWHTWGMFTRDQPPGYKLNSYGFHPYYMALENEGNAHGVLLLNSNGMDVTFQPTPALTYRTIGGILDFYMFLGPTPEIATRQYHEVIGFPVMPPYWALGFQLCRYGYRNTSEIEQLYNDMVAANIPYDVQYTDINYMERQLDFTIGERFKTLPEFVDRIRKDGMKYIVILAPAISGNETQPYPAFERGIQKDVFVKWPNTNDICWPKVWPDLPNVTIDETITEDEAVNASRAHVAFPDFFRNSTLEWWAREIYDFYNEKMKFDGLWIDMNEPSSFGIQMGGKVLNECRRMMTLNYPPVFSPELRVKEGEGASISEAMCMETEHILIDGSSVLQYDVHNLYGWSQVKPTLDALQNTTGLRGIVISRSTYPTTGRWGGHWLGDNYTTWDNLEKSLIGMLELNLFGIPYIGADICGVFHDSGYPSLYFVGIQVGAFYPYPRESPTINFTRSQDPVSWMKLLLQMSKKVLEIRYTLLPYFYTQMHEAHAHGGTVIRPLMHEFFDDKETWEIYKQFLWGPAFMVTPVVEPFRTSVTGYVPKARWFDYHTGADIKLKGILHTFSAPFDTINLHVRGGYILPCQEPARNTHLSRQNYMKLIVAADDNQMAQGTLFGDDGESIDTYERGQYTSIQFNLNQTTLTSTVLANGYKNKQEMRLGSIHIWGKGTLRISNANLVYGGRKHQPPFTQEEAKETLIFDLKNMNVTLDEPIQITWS

OC[C@H]1NC[C@@H](O[C@@H]2O[C@H](CO)[C@@H](O)[C@H](O)[C@H]2O)[C@@H](O)[C@@H]1O
Activity [1]: inactive

OC[C@H]1NC[C@@H](O)[C@@H](O[C@@H]2O[C@H](CO)[C@@H](O)[C@H](O)[C@H]2O)[C@@H]1O
Activity [1]: inactive

OC[C@H]1O[C@H](OC[C@H]2NC[C@@H](O)[C@@H](O)[C@@H]2O)[C@H](O)[C@@H](O)[C@@H]1O
Ki [1]: 19 µM

OC[C@H]1N[C@H](CO)[C@@H](O)[C@H]1O
IC50 [2]: 7.8 µM | IC50 [3]: 3.3 µM

OC[C@H]1NC[C@@H](O)[C@@H](O)[C@@H]1O[C@@H]1O[C@H](CO)[C@@H](O)[C@H](O)[C@H]1O
Activity [1]: inactive

C[C@@H]1O[C@@H](O[C@@H]2CN[C@H](CO)[C@@H](O)[C@@H]2O)[C@H](O)[C@H](O)[C@H]1O
Ki [1]: 0.06 µM

OC[C@H]1N[C@H](CO)[C@@H](O[C@@H]2O[C@H](CO)[C@@H](O)[C@H](O)[C@H]2O)[C@@H]1O
Activity (Prunus dulcis): inactive | IC50 [3]: 270 µM

OC[C@@H]1N[C@H](CO)[C@@H](O)[C@@H]1O
IC50 [2]: 320 µM | IC50 [4]: 1 mM | IC50 [5]: 1 mM

OC[C@H]1NC[C@@H](O[C@H]2O[C@H](CO)[C@H](O)[C@H](O)[C@H]2O)[C@@H](O)[C@@H]1O
Activity [1]: inactive
